Reference: ChEMBL document CHEMBL4184147, “Polyphenolic Phytochemicals in Cancer Prevention and Therapy: Bioavailability versus Bioefficacy” (J Med Chem, 2017)

Legend:
Lipid bilayer = test: Induction of DOPC/n-decane bilayer property changes assessed as concentration required to double gramicidin-induced quencher influx rate by […]
[1] = Cytotoxicity against human MML1 cells assessed as decrease in cell viability after 48 hrs by MTT assay; type: functional, cell-based
MDA-MB-231 [2] = test: Cytotoxicity against human MDA-MB-231 cells assessed as cell viability at 18 uM after 48 hrs by MTT assay; type: functional; details: MDA-MB-231, 48 h, read-out: Activity
U-87 MG [3] = test: Cytotoxicity against human U87 cells assessed as cell viability at 18 uM after 48 hrs by MTT assay; type: functional, U-87MG ATCC; details: read-out: Activity
LN-229 [4] = test: Cytotoxicity against human LN229 cells assessed as cell viability at 18 uM after 48 hrs by MTT assay; type: functional; details: LN-229, 48 h, read-out: Activity
[5] = Plasma concentration in mouse at 100 mg/kg, po at 60 mins by LC-MS/MS method; type: ADME, organism-based
In short: (§1)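 For IV dosing, compound dissolved in DMSO:ethanol (2:1), total volume no more than 30 μL. For oral dosing, compound given in a self-microemulsifying delivery system (60% surfactant, emulsifier OP:Cremophor EL 1:1; 30% PEG 400; 10% ethyl oleate), total volume no more than 100 μL. Plasma levels measured by previously described methods.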

COLO 201 [6] = test: Cytotoxicity against human COLO201 cells assessed as decrease in cell viability after 48 hrs by trypan blue exclusion and LDH release; details: COLO 201, 48 h
NCI-H460 [7] = test: Cytotoxicity against human NCI-H460 cells assessed as decrease in cell viability after 48 hrs by MTT assay; type: functional, cell-based; details: NCI-H460, 48 h
[8] = Cytotoxicity against human MML1 cells assessed as cell viability at 18 uM after 48 hrs by MTT assay; type: functional; details: read-out: Activity
SK-MEL-2 [9] = test: Cytotoxicity against human SK-MEL-2 cells assessed as cell viability at 18 uM after 48 hrs by MTT assay; type: functional; details: SK-MEL-2, 48 h, read-out: Activity
[10] = Plasma concentration in mouse at 10 mg/kg, iv at 60 mins by LC-MS/MS method; type: ADME, organism-based; in short: as §1
[11] = Cmax in mouse at 10 mg/kg, iv by LC-MS/MS method; type: ADME, organism-based; design: dose 10 mg/kg, route intravenous; details: in vivo
In short: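 Mouse iv dosing used polyphenol dissolved in DMSO:ethanol (2:1), with total injected volume never above 30 μL. Plasma levels were measured by previously described methods.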

LN-229 [12] = test: Cytotoxicity against human LN229 cells assessed as decrease in cell viability after 48 hrs by trypan blue exclusion and LDH release; details: LN-229, 48 h
A549 [13] = test: Cytotoxicity against human A549 cells assessed as decrease in cell viability after 48 hrs by trypan blue exclusion and LDH release; details: A549, 48 h
U-87 MG [14] = test: Cytotoxicity against human U87 cells assessed as decrease in cell viability after 48 hrs by trypan blue exclusion and LDH release
BXPC-3 [15] = test: Cytotoxicity against human BxPC3 cells assessed as decrease in cell viability after 48 hrs by MTT assay; type: functional, cell-based; details: BXPC-3, 48 h
SK-MEL-2 [16] = test: Cytotoxicity against human SK-MEL-2 cells assessed as decrease in cell viability after 48 hrs by MTT assay; type: functional, cell-based; details: SK-MEL-2, 48 h
[17] = Tmax in mouse at 10 mg/kg, iv by LC-MS/MS method; type: ADME, organism-based; details: in vivo; in short: as §1
T47D [18] = test: Cytotoxicity against human T47D cells assessed as cell viability at 18 uM after 48 hrs by MTT assay; type: functional; details: read-out: Activity
PANC-1 [19] = test: Cytotoxicity against human PANC1 cells assessed as decrease in cell viability after 48 hrs by MTT assay; type: functional, cell-based; details: PANC-1, 48 h
A549 [20] = test: Cytotoxicity against human A549 cells assessed as cell viability at 18 uM after 48 hrs by MTT assay; type: functional; details: A549, 48 h, read-out: Activity
HT-29 [21] = test: Cytotoxicity against human HT-29 cells assessed as cell viability at 18 uM after 48 hrs by MTT assay; type: functional; details: HT-29, 48 h, read-out: Activity
BXPC-3 [22] = test: Cytotoxicity against human BxPC3 cells assessed as cell viability at 18 uM after 48 hrs by MTT assay; type: functional; details: BXPC-3, 48 h, read-out: Activity
NCI-H460 [23] = test: Cytotoxicity against human NCI-H460 cells assessed as cell viability at 18 uM after 48 hrs by MTT assay; type: functional; details: NCI-H460, 48 h, read-out: Activity
[24] = Tmax in mouse at 100 mg/kg, po by HPLC method; type: ADME, organism-based; details: in vivo
In short: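 Given orally in a self-microemulsifying delivery system (60% surfactant, emulsifier OP:Cremophor EL 1:1; 30% PEG 400 cosurfactant; 10% ethyl oleate oil), total volume no more than 100 μL. Plasma levels measured by previously described methods.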

PANC-1 [25] = test: Cytotoxicity against human PANC1 cells assessed as cell viability at 18 uM after 48 hrs by MTT assay; type: functional; details: PANC-1, 48 h, read-out: Activity
COLO 201 [26] = test: Cytotoxicity against human COLO201 cells assessed as cell viability at 18 uM after 48 hrs by MTT assay; type: functional; details: COLO 201, 48 h, read-out: Activity
T47D [27] = test: Cytotoxicity against human T47D cells assessed as decrease in cell viability after 48 hrs by trypan blue exclusion and LDH release
HT-29 [28] = test: Cytotoxicity against human HT-29 cells assessed as decrease in cell viability after 48 hrs by trypan blue exclusion and LDH release; details: HT-29, 48 h
MDA-MB-231 [29] = test: Cytotoxicity against human MDA-MB-231 cells assessed as decrease in cell viability after 48 hrs by trypan blue exclusion and LDH release; details: MDA-MB-231, 48 h
[30] = Cmax in mouse at 100 mg/kg, po by HPLC method; type: ADME, organism-based; design: dose 100 mg/kg, route oral; details: in vivo
In short: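 For oral dosing, polyphenol was dissolved in a self-microemulsifying delivery system: 60% surfactant (emulsifier OP:Cremophor EL 1:1), 30% cosurfactant (PEG 400) and 10% oil (ethyl oleate). Total volume given was never above 100 μL. Plasma levels were quantified by previously described methods.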

COLO 201 [31] = test: Cytotoxicity against human COLO201 cells assessed as cell viability at 6 uM after 48 hrs by MTT assay; type: functional; details: COLO 201, 48 h, read-out: Activity
[32] = Displacement of [3H]resveratrol from Sprague-Dawley rat brain plasma membranes after 1 hr by beta counting method; type: cell membranes
T47D [33] = test: Cytotoxicity against human T47D cells assessed as cell viability at 6 uM after 48 hrs by MTT assay; type: functional; details: read-out: Activity
BXPC-3 [34] = test: Cytotoxicity against human BxPC3 cells assessed as cell viability at 6 uM after 48 hrs by MTT assay; type: functional; details: BXPC-3, 48 h, read-out: Activity
LN-229 [35] = test: Cytotoxicity against human LN229 cells assessed as cell viability at 6 uM after 48 hrs by MTT assay; type: functional; details: LN-229, 48 h, read-out: Activity
HT-29 [36] = test: Cytotoxicity against human HT-29 cells assessed as cell viability at 6 uM after 48 hrs by MTT assay; type: functional; details: HT-29, 48 h, read-out: Activity
PANC-1 [37] = test: Cytotoxicity against human PANC1 cells assessed as cell viability at 6 uM after 48 hrs by MTT assay; type: functional; details: PANC-1, 48 h, read-out: Activity
[38] = Cytotoxicity against human MML1 cells assessed as cell viability at 6 uM after 48 hrs by MTT assay; type: functional; details: read-out: Activity
SK-MEL-2 [39] = test: Cytotoxicity against human SK-MEL-2 cells assessed as cell viability at 6 uM after 48 hrs by MTT assay; type: functional; details: SK-MEL-2, 48 h, read-out: Activity
A549 [40] = test: Cytotoxicity against human A549 cells assessed as cell viability at 6 uM after 48 hrs by MTT assay; type: functional; details: A549, 48 h, read-out: Activity
NCI-H460 [41] = test: Cytotoxicity against human NCI-H460 cells assessed as cell viability at 6 uM after 48 hrs by MTT assay; type: functional; details: NCI-H460, 48 h, read-out: Activity
Cannabinoid receptor 1 = Cannabinoid receptor 1 (Homo sapiens, UniProt P21554); test: Displacement of […] from human recombinant CB1 receptor expressed in Chem1 cells after 90 mins by scintillation counting method; type: cell-based
MDA-MB-231 [42] = test: Cytotoxicity against human MDA-MB-231 cells assessed as cell viability at 6 uM after 48 hrs by MTT assay; type: functional; details: MDA-MB-231, 48 h, read-out: Activity
U-87 MG [43] = test: Cytotoxicity against human U87 cells assessed as cell viability at 6 uM after 48 hrs by MTT assay; type: functional, U-87MG ATCC; details: read-out: Activity

Sequence of Cannabinoid receptor 1 (P21554 whole entry): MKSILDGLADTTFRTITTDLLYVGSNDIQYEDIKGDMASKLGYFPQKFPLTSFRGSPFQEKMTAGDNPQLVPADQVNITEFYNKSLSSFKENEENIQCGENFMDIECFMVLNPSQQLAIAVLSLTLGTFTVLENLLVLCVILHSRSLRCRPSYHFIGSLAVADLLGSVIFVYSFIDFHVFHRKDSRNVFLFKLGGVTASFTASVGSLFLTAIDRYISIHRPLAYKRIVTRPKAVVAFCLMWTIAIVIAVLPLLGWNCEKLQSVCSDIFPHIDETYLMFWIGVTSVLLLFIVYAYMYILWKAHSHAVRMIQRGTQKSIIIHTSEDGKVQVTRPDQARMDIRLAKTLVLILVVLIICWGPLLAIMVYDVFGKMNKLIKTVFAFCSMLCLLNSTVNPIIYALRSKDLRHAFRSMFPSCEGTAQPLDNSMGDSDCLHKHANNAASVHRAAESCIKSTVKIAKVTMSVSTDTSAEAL

| SMILES | Activity (Lipid bilayer) | IC50 [1] | concentration at 1 h [5] | IC50 (COLO 201 [6]) | IC50 (NCI-H460 [7]) | concentration at 1 h [10] | Cmax [11] | IC50 (LN-229 [12]) | IC50 (A549 [13]) | IC50 (U-87 MG [14]) | IC50 (BXPC-3 [15]) | IC50 (SK-MEL-2 [16]) | Tmax [17] | IC50 (PANC-1 [19]) | Tmax [24] | IC50 (T47D [27]) | IC50 (HT-29 [28]) | IC50 (MDA-MB-231 [29]) | Cmax [30] | further results |
| --- | --- | --- | --- | --- | --- | --- | --- | --- | --- | --- | --- | --- | --- | --- | --- | --- | --- | --- | --- | --- |
| COc1cc(CNC(=O)CCCC/C=C/C(C)C)ccc1O | 18 µM |  |  |  |  |  |  |  |  |  |  |  |  |  |  |  |  |  |  |  |
| O=c1c(-c2ccc(O)cc2)coc2cc(O)cc(O)c12 [GENISTEIN] | 26.7 µM | 42 µM | < 1 µM | 73 µM | 47 µM | < 1 µM | 35 µM | 44 µM | 64 µM | 55 µM | 79 µM | 36 µM | 5 min | 87 µM | 10 min | 48 µM | 50 µM | 43 µM | 17 µM | viability at 18 µM (MDA-MB-231 [2]): 91%; viability at 18 µM (U-87 MG [3]): 98%; viability at 18 µM (LN-229 [4]): 100%; viability at 18 µM [8]: 104%; viability at 18 µM (SK-MEL-2 [9]): 105%; viability at 18 µM (T47D [18]): 93%; viability at 18 µM (A549 [20]): 107%; viability at 18 µM (HT-29 [21]): 104%; viability at 18 µM (BXPC-3 [22]): 96%; viability at 18 µM (NCI-H460 [23]): 102%; viability at 18 µM (PANC-1 [25]): 99%; viability at 18 µM (COLO 201 [26]): 100% |
| O=C(O[C@@H]1Cc2c(O)cc(O)cc2O[C@@H]1c1cc(O)c(O)c(O)c1)c1cc(O)c(O)c(O)c1 [EPIGALOCATECHIN GALLATE] | 11.2 µM | 25 µM | < 1 µM | 38 µM | 18 µM | < 1 µM | 12 µM | 15 µM | 29 µM | 18 µM | 33 µM | 31 µM | 5 min | 62 µM | 30 min | 57 µM | 60 µM | 83 µM | 5 µM | viability at 6 µM (COLO 201 [31]): 100%; Ki [32]: 0.025 to 0.045 µM; viability at 6 µM (T47D [33]): 100%; viability at 6 µM (BXPC-3 [34]): 97%; viability at 6 µM (LN-229 [35]): 106%; viability at 6 µM (HT-29 [36]): 96%; viability at 6 µM (PANC-1 [37]): 95%; viability at 6 µM [38]: 102%; viability at 6 µM (SK-MEL-2 [39]): 99%; viability at 6 µM (A549 [40]): 103%; viability at 6 µM (NCI-H460 [41]): 105%; Ki (Cannabinoid receptor 1): 33.6 µM; viability at 6 µM (MDA-MB-231 [42]): 102%; viability at 6 µM (U-87 MG [43]): 98% |
